Measurements reported in article PMC3646568 (Protein and peptide letters, 2012).
Like-named read-outs stand apart in the source and are kept apart here.

Columns and labels:
VEGFR-2-Fc = conditions: cited from earlier work
[1] = system: VEGF or basic fibroblast growth factor (bFGF); conditions: cited from earlier work
VEGFR-3 (Homo sapiens) = VEGFR-3 (Homo sapiens) (UniProt P35916); conditions: cited from earlier work
[2] = target: T1, recombinant mouse VEGFR-3-Fc (mouse, UniProt P35917 25-775); assay: SPR
T1 sequence (looked up): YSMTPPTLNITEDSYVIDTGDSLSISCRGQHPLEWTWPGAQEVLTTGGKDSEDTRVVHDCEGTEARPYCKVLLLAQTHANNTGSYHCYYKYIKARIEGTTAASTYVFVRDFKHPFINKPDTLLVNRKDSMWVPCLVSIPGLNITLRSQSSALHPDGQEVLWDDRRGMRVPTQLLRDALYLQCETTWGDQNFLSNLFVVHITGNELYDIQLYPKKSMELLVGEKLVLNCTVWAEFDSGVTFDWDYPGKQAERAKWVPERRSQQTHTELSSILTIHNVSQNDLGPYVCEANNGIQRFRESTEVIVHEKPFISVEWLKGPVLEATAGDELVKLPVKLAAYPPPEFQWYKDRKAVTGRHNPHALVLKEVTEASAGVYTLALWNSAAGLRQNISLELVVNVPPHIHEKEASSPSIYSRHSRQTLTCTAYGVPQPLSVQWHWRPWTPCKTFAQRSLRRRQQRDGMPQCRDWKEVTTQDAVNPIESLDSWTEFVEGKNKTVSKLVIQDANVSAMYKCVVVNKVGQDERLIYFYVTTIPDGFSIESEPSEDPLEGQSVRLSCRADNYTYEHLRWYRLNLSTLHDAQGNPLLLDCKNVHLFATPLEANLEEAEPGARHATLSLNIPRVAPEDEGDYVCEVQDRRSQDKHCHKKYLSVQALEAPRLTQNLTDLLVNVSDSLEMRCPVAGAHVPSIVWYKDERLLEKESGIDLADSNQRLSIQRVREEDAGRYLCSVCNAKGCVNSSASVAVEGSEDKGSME

recombinant VEGFR-3-Fc = format: binding, mouse; conditions: pull-down
How it was run: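 GST-fused endostatin-containing fragments were incubated with recombinant VEGFR-3-Fc and a range of VEGF-C concentrations. Receptor–ligand complexes were recovered by pull-down and probed by western blot with anti-VEGFR-3 antibody.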

[3] = target: VEGFR3-AP (a VEGFR-3 fusion protein); conditions: fully processed VEGF-C binding to VEGFR3-AP; cited from earlier work
[4] = system: Primary human lung lymphatic endothelial cells (h-LECs); assay: Scratch wound cell migration assay, h-LECs; format: cell-based; conditions: 100 ng/mL VEGF-C stimulation, 24 h
How it was run: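 Confluent h-LECs held serum-free for 24 h, rinsed with DMEM, and scratched with a pipette tip. Washed with PBS, then kept 24 h in experimental medium with 100 ng/mL VEGF-C ± test peptide. Fixed in 4% paraformaldehyde; cells migrating past the scratch counted in ≥3 fields per well, three wells per condition.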

Molecule: endostatin
- Block of interaction of VEGF-A and VEGFR-2-Fc (VEGFR-2-Fc; 10-min preincubation of endostatin with VEGFR-2-Fc): blocks the interaction of VEGF-A and VEGFR-2-Fc in a dose-dependent manner
- Dissociation rate of VEGFR-2-Fc from VEGF and its receptor complex (VEGFR-2-Fc; endostatin 10 μg/mL): does not affect the dissociation rate
- Binding to VEGF or bFGF [1]: does not bind to VEGF or basic fibroblast growth factor (bFGF)

Molecule: VEGF-C (from UniProt P49767)
- Kd (VEGFR-3 (Homo sapiens)): 1 nM

B1: murine endostatin peptide (mEP) (peptide)
peptide: LEQKAASCHNSYIVLCIENSFMTSFSK
- koff [2]: 0.672 s⁻¹
- kon [2]: 1.41e+07 M⁻¹ s⁻¹

B2: GST-endostatin-containing fragments: GST-endostatin-containing fragments (protein)
chain: HTHQDFQPVLHLVALNTPLSGGMRGIRGADFQCFQQARAVGLSGTFRAFLSSRLQDLYSIVRRADRGSVPIVNLKDEVLSPSWDSLFSGSQGQLQPGARIFSFDGRDVLRHPAWPQKSVWHGSDPSGRRLMESYCETWRTETTGATGQASSLLSGRLLEQKAASCHNSYIVLCIENSFMTSFSK
modifications: left off: GST, end not stated, kept
- Binding of GST-endostatin-containing fragment to VEGFR-3-Fc (recombinant VEGFR-3-Fc; western blot with anti-VEGFR-3 antibody, absence of VEGF-C and low concentration of VEGF-C (lanes 1 and 2)): able to bind VEGFR-3-Fc
- Binding of GST-endostatin-containing fragment to VEGFR-3-Fc (recombinant VEGFR-3-Fc; western blot, VEGF-C at a higher concentration (lane 3)): diminished

B3: VEGF-C: vascular endothelial growth factor C, recombinant; literature KD for fully processed VEGF-C (protein)
chain: FESGLDLSDAEPDAGEATAYASKDLEEQLRSVSSVDELMTVLYPEYWKMYKCQLRKGGWQHNREQANLNSRTEETIKFAAAHYNTEILKSIDNEWRKTQCMPREVCIDVGKEFGVATNTFFKPPCVSVYRCGGCCNSEGLQCMNTSTSYLSKTLFEITVPLSQGPKPVTISFANHTSCRCMSKLDVYRQVHSIIRR
- Kd [3]: 1 nM
- Repopulation of the scratch surface [4]: approximately 50%
